In ChEMBL document CHEMBL5724801, “EUbOPEN Chemogenomics Library - Multiplex” (2024):
Several values for one entry are separate records, joined by “and”; a condition that tells them apart may be missing. Equal entries are not always repeated.

System: Fibroblast
Assay: Multiplex assay against human fibroblast
Type: toxicity, cell-based
Method in brief: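 Live cells were stained at seeding with Hoechst33342, BioTracker Green Microtubule Cytoskeleton Dye, MitoTracker Red and Annexin V Alexa Fluor 680. Following compound addition, they were imaged on a CQ1 microscope at 37°C and 5% CO2 and gated by CellPathfinder machine learning into Hoechst high-intensity objects or normal cells, with normal cells split into healthy, pyknosed or fragmented nuclei and pyknosed cells into mitotic or apoptotic. Tubulin, mitochondrial-mass and membrane-permeability phenotypes are per cents of healthy-nucleus cells.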

[1] = 12 h, 1 µM, compound concentration 1 uM
[2] = 12 h, 10 µM, compound concentration 10 uM
[3] = 24 h, 1 µM, compound concentration 1 uM
[4] = 24 h, 10 µM, compound concentration 10 uM
[5] = 48 h, 1 µM, compound concentration 1 uM
[6] = 48 h, 10 µM, compound concentration 10 uM

Oc1c(CN2CCN(c3ccccn3)CC2)cc(Cl)c2cccnc12
Population Apoptotic (%) [1]: 73% and 57%
Population Fragmented Nuclei (%) [1]: 17% and 27%
Population Healthy Nuclei (%) [1]: 68% and 54%
Population Hoechst High Intensity Objects (%) [1]: 4% and 5%
Population Membrane Permeable-Phenotype (%) [1]: 1% and 8%
Population Mitochondria Different-Phenotype (%) [1]: 0% and 6%
Population Mitotic Cells (%) [1]: 26% and 42%
Population Normal (%) [1]: 95% and 94%
Population Pyknosed Nuclei (%) [1]: 14% and 18%
Population Tubulin-Different-Phenotype (%) [1]: 27% and 43%
Total Cell Count [1]: 168 and 152
Population Apoptotic (%) [2]: 41% and 33%
Population Fragmented Nuclei (%) [2]: 17% and 25%
Population Healthy Nuclei (%) [2]: 54% and 58%
Population Hoechst High Intensity Objects (%) [2]: 5% and 2%
Population Membrane Permeable-Phenotype (%) [2]: 0% and 2%
Population Mitochondria Different-Phenotype (%) [2]: 25% and 9%
Population Mitotic Cells (%) [2]: 58% and 66%
Population Normal (%) [2]: 94% and 97%
Population Pyknosed Nuclei (%) [2]: 27% and 16%
Population Tubulin-Different-Phenotype (%) [2]: 67% and 62%
Total Cell Count [2]: 130 and 131
Population Apoptotic (%) [3]: 50% and 45%
Population Fragmented Nuclei (%) [3]: 19% and 29%
Population Healthy Nuclei (%) [3]: 67% and 56%
Population Hoechst High Intensity Objects (%) [3]: 3% and 5%
Population Membrane Permeable-Phenotype (%) [3]: 0% and 8%
Population Mitochondria Different-Phenotype (%) [3]: 3% and 7%
Population Mitotic Cells (%) [3]: 50% and 55%
Population Normal (%) [3]: 96% and 94%
Population Pyknosed Nuclei (%) [3]: 13%
Population Tubulin-Different-Phenotype (%) [3]: 30% and 47%
Total Cell Count [3]: 174 and 153
Population Apoptotic (%) [4]: 89% and 56%
Population Fragmented Nuclei (%) [4]: 26% and 35%
Population Healthy Nuclei (%) [4]: 46% and 41%
Population Hoechst High Intensity Objects (%) [4]: 0% and 2%
Population Membrane Permeable-Phenotype (%) [4]: 1%
Population Mitochondria Different-Phenotype (%) [4]: 15% and 11%
Population Normal (%) [4]: 100% and 97%
Population Pyknosed Nuclei (%) [4]: 27% and 22%
Population Tubulin-Different-Phenotype (%) [4]: 57% and 68%
Total Cell Count [4]: 139 and 134
Population Apoptotic (%) [5]: 54% and 70%
Population Fragmented Nuclei (%) [5]: 17% and 25%
Population Healthy Nuclei (%) [5]: 67% and 66%
Population Hoechst High Intensity Objects (%) [5]: 5% and 0%
Population Membrane Permeable-Phenotype (%) [5]: 1% and 4%
Population Mitochondria Different-Phenotype (%) [5]: 1% and 4%
Population Mitotic Cells (%) [5]: 45% and 30%
Population Normal (%) [5]: 94% and 99%
Population Pyknosed Nuclei (%) [5]: 14% and 7%
Population Tubulin-Different-Phenotype (%) [5]: 35% and 37%
Total Cell Count [5]: 158 and 137
Population Apoptotic (%) [6]: 85% and 78%
Population Fragmented Nuclei (%) [6]: 31% and 34%
Population Healthy Nuclei (%) [6]: 32% and 41%
Population Hoechst High Intensity Objects (%) [6]: 2%
Population Membrane Permeable-Phenotype (%) [6]: 0% and 1%
Population Mitochondria Different-Phenotype (%) [6]: 9% and 7%
Population Mitotic Cells (%) [6]: 14% and 21%
Population Normal (%) [6]: 97%
Population Pyknosed Nuclei (%) [6]: 35% and 24%
Population Tubulin-Different-Phenotype (%) [6]: 38% and 65%
Total Cell Count [6]: 137

COc1cc(OC2CCN(C(C)=O)CC2)ccc1C(=O)N1CCC(N2C(=O)OCc3ccccc32)CC1
Population Apoptotic (%) [1]: 41% and 40%
Population Fragmented Nuclei (%) [1]: 12% and 29%
Population Healthy Nuclei (%) [1]: 64% and 52%
Population Hoechst High Intensity Objects (%) [1]: 5% and 3%
Population Membrane Permeable-Phenotype (%) [1]: 2% and 0%
Population Mitochondria Different-Phenotype (%) [1]: 5% and 3%
Population Mitotic Cells (%) [1]: 58% and 59%
Population Normal (%) [1]: 94% and 96%
Population Pyknosed Nuclei (%) [1]: 22% and 17%
Population Tubulin-Different-Phenotype (%) [1]: 32% and 34%
Total Cell Count [1]: 157 and 159
Population Apoptotic (%) [2]: 52% and 37%
Population Healthy Nuclei (%) [2]: 73% and 40%
Population Hoechst High Intensity Objects (%) [2]: 3% and 6%
Population Membrane Permeable-Phenotype (%) [2]: 0% and 2%
Population Mitochondria Different-Phenotype (%) [2]: 6% and 10%
Population Mitotic Cells (%) [2]: 48% and 62%
Population Normal (%) [2]: 96% and 93%
Population Pyknosed Nuclei (%) [2]: 16% and 28%
Population Tubulin-Different-Phenotype (%) [2]: 54% and 56%
Total Cell Count [2]: 161 and 134
Population Apoptotic (%) [3]: 63% and 48%
Population Fragmented Nuclei (%) [3]: 19% and 28%
Population Healthy Nuclei (%) [3]: 63% and 51%
Population Hoechst High Intensity Objects (%) [3]: 1%
Population Membrane Permeable-Phenotype (%) [3]: 0% and 5%
Population Mitochondria Different-Phenotype (%) [3]: 4% and 3%
Population Mitotic Cells (%) [3]: 36% and 51%
Population Normal (%) [3]: 98%
Population Pyknosed Nuclei (%) [3]: 17% and 19%
Population Tubulin-Different-Phenotype (%) [3]: 32% and 31%
Total Cell Count [3]: 170 and 155
Population Apoptotic (%) [4]: 36% and 43%
Population Fragmented Nuclei (%) [4]: 13% and 34%
Population Healthy Nuclei (%) [4]: 74% and 48%
Population Hoechst High Intensity Objects (%) [4]: 7%
Population Membrane Permeable-Phenotype (%) [4]: 1% and 3%
Population Mitochondria Different-Phenotype (%) [4]: 7% and 10%
Population Mitotic Cells (%) [4]: 63% and 56%
Population Normal (%) [4]: 92%
Population Pyknosed Nuclei (%) [4]: 11% and 17%
Population Tubulin-Different-Phenotype (%) [4]: 39% and 70%
Total Cell Count [4]: 172 and 145
Population Apoptotic (%) [5]: 40% and 58%
Population Fragmented Nuclei (%) [5]: 14% and 32%
Population Healthy Nuclei (%) [5]: 70% and 52%
Population Hoechst High Intensity Objects (%) [5]: 7% and 3%
Population Membrane Permeable-Phenotype (%) [5]: 0% and 4%
Population Mitochondria Different-Phenotype (%) [5]: 5% and 4%
Population Mitotic Cells (%) [5]: 59% and 41%
Population Normal (%) [5]: 92% and 96%
Population Pyknosed Nuclei (%) [5]: 14% and 15%
Population Tubulin-Different-Phenotype (%) [5]: 35% and 43%
Total Cell Count [5]: 160 and 163
Population Apoptotic (%) [6]: 57% and 56%
Population Healthy Nuclei (%) [6]: 79% and 51%
Population Hoechst High Intensity Objects (%) [6]: 5% and 3%
Population Membrane Permeable-Phenotype (%) [6]: 0% and 3%
Population Mitochondria Different-Phenotype (%) [6]: 13% and 10%
Population Mitotic Cells (%) [6]: 42% and 43%
Population Normal (%) [6]: 94% and 96%
Population Pyknosed Nuclei (%) [6]: 9% and 12%
Population Tubulin-Different-Phenotype (%) [6]: 51% and 69%
Total Cell Count [6]: 155 and 134
